# From paper PMC6044948 (ACS Omega, 2017)
# Legend:
# [1] = Solubility enhancement assay with WP6; format: physicochemical; details: for solubility at 3 h: NaD2PO4 buffer with WP6, pH 7.4; for solubility enhancement in the presence of WP6: versus intrinsic solubility
# Method in brief: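 Excess solid test compound stirred 3 h at room temperature in NaD2PO4 (10 mM, pD 7.4) containing a known concentration of pillararene host. Undissolved drug removed by centrifugation. Supernatant drug quantified by 1H NMR integration against subsequently added 1,3,5-benzenetricarboxylic acid as internal reference. Each point in triplicate; phase solubility diagrams plotted; enhancement taken relative to intrinsic solubility.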
# [2] = Intrinsic solubility of CPT/HCPT; format: physicochemical; details: PBS (CPT); NaD2PO4 buffer (HCPT), aqueous buffer, thermodynamic from solid
# Method in brief: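 Excess solid stirred at room temperature, then undissolved material removed by centrifugation. In PBS: stirred 6 h; supernatant quantified by UV–vis against an absorbance standard curve. In NaD2PO4 (10 mM, pD 7.4): stirred 3 h; supernatant quantified by 1H NMR integration against a known concentration of 1,3,5-benzenetricarboxylic acid as internal reference.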
# Hela cells = test: In vitro cytotoxicity against cancer cells, CCK-8 assay; format: cell-based; details: Homo sapiens, 24 h
# Method in brief: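 HeLa cells seeded at 4 × 10^3/well and cultured 12 h, then given fresh medium with free test compound, pillararene host alone, or host-loaded test compound for 24 h. Drug range 5 × 10–4–5 × 101 μM; host alone 5 × 10–3–5 × 102 μM. CCK-8 added for 3 h, OD read at 450 nm. Viability was set relative to a medium-only control (100%). IC50 is the concentration giving 50% viability. Mean ± SD, n = 6; Student's t test.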
SMILES,solubility at 3 h [1] [µM],solubility enhancement in the presence of WP6 [1] [times],solubility [2] [µM],IC50 (Hela cells) [nM]
"CC[C@@]1(O)C(=O)OCc2c1cc1n(c2=O)Cc2cc3ccccc3nc2-1 [CPT, 20-(S)-camptothecin]",> 1000,380,5,800
"CC[C@@]1(O)C(=O)OCc2c1cc1n(c2=O)Cc2cc3cc(O)ccc3nc2-1 [HCPT, 10-hydroxycamptothecin]",> 1000,40,29,1300
